Source: ChEMBL document CHEMBL3286225, “Novel carboline derivatives as potent antifungal lead compounds: design, synthesis, and biological evaluation” (ACS Med Chem Lett, 2014)
Converted amounts (≈) assume the structure as drawn. The source made the active and inactive calls. The rule behind the calls is not given here.

Key:
Candida albicans [1] = test: Inhibition of biofilm formation of fluconazole-sensitive Candida albicans SC5314 after 48 hrs by XTT assay; assay type: functional, organism-based
Summary of the method: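 Biofilm formation by C. albicans SC5314 was tested with compound at 2–64 μg/mL. Untreated and fluconazole 64 μg/mL controls were included. Biofilm was quantified by XTT reduction and expressed as % of untreated control. Mean ± SD of three independent experiments; ANOVA and Student t test, p<0.05.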

WI-38 = test: Cytotoxicity against human WI38 cells by MTT assay; assay type: cell-based
Nannizzia gypsea = test: Antifungal activity against Microsporum gypseum Cmccfmza after 7 days by serial dilution method; assay type: functional; conditions: 168 h
Candida albicans [2] = test: Inhibition of biofilm formation of fluconazole-resistant Candida albicans 103 at 32 ug/ml after 48 hrs by XTT assay; assay type: functional; conditions: Candida albicans, 103, 48 h
Summary of the method: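 Biofilm formation by C. albicans SC5314 or 103 in presence of 2–64 μg/mL drug (fluconazole 64 μg/mL reference); quantified by XTT reduction as % of blank control; mean ± standard deviation of three independent experiments, ANOVA and Student t test.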

CYP3A4 [3] = target: T1, CYP3A4 (Homo sapiens, UniProt P08684); test: Inhibition of CYP3A4 in human liver microsomes assessed as midazolam conversion to 1'-hydroxy midazolam at 25 uM preincubated for 10 mins followed by NADPH addition measured after 15 mins by LC-MS/MS analysis relative to control; assay type: ADME; conditions: probe midazolam
T1 sequence (P08684 whole entry): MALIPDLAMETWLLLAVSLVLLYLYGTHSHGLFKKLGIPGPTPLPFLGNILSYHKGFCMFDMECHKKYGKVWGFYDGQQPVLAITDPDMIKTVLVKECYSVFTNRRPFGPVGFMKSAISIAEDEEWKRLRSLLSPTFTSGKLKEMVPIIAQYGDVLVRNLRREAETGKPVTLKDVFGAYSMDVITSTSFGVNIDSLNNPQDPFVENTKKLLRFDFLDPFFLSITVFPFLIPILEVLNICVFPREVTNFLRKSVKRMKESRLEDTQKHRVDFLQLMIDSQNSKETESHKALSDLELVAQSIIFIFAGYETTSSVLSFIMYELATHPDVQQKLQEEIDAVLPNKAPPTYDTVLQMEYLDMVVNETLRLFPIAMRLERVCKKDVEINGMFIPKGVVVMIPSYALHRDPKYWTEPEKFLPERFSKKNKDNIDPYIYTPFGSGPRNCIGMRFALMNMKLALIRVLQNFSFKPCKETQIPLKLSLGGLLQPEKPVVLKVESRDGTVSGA

CYP3A4 [4] = target: T1, CYP3A4; test: Inhibition of CYP3A4 in human liver microsomes assessed as testosterone conversion to 6-hydroxy testosterone at 25 uM preincubated for 10 mins followed by NADPH addition measured after 15 mins by LC-MS/MS analysis relative to control; assay type: ADME; conditions: probe testosterone
Candida albicans [5] = test: Inhibition of hyphal growth of fluconazole-sensitive Candida albicans SC5314 assessed as appearance of pseudohyphal form at 2 ug/ml after 16 hrs by light microscopic analysis; assay type: functional, organism-based
Summary of the method: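 C. albicans SC5314 was grown in RPMI 1640 at 37 °C for 16 h, without compound or with 2–8 μg/mL. A fluconazole 8 μg/mL control was included. Cell morphology (hyphae, pseudohyphae, budding yeast) was then scored by microscopy.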

CYP2C9 [6] = target: T2, CYP2C9 (Homo sapiens, UniProt P11712); test: Inhibition of CYP2C9 in human liver microsomes assessed as tolbutamide conversion to 4-hydroxy tolbutamide at 0.25 uM preincubated for 10 mins followed by NADPH addition measured after 15 mins by LC-MS/MS analysis relative to control; assay type: ADME; conditions: probe tolbutamide
T2 sequence (P11712 whole entry): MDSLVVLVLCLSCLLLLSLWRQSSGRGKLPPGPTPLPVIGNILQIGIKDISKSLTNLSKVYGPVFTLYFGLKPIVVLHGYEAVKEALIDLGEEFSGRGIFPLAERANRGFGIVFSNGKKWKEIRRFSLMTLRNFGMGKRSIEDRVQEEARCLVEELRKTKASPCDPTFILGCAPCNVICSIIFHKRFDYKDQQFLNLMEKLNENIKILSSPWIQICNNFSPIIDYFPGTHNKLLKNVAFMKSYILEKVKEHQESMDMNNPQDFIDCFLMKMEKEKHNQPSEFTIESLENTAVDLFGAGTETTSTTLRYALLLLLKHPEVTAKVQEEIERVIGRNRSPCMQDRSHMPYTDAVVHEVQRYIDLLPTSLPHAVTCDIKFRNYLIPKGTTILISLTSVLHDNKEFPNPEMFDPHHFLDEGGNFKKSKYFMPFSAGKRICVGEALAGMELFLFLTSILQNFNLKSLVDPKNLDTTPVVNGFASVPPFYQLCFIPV

CYP2C9 [7] = target: T2, CYP2C9; test: Inhibition of CYP2C9 in human liver microsomes assessed as tolbutamide conversion to 4-hydroxy tolbutamide at 2.5 uM preincubated for 10 mins followed by NADPH addition measured after 15 mins by LC-MS/MS analysis relative to control; assay type: ADME; conditions: probe tolbutamide
Candida tropicalis = test: Antifungal activity against Candida tropicalis after 7 days by serial dilution method; assay type: functional; conditions: 168 h
Candida albicans [8] = test: Antifungal activity against fluconazole-resistant Candida albicans 100 after 24 hrs by serial dilution method; assay type: functional; conditions: Candida albicans, 100, 24 h
Candida albicans [9] = test: Antifungal activity against fluconazole-sensitive Candida albicans SC5314 assessed as cell membrane damage at 8 ug/ml after 8 hrs by TEM analysis; assay type: functional, organism-based
Summary of the method: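 Transmission electron microscopy of C. albicans SC5314 cells exposed to 8 μg/mL drug for 8 h; untreated cells as reference; cell wall, membrane, cytoplasm and vacuole morphology inspected.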

Candida albicans [10] = test: Antifungal activity against fluconazole-resistant Candida albicans 805 after 24 hrs by serial dilution method; assay type: functional; conditions: Candida albicans, 805, 24 h
Candida albicans [11] = test: Fungicidal activity against fluconazole-resistant Candida albicans 103 assessed as growth inhibition at 4 to 32 ug/ml after 12 to 48 hrs; assay type: functional, organism-based
Summary of the method: (§1)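 Time-kill: C. albicans (SC5314 or 103) inoculated at 10^5 CFU/mL, untreated or with drug (2–32 μg/mL; fluconazole 32 μg/mL reference); CFU/mL counted after 0, 12, 24 and 48 h.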

Pichia kudriavzevii = test: Antifungal activity against Candida krusei 0710397 after 7 days by serial dilution method; assay type: functional; conditions: Pichia kudriavzevii, 0710397, 168 h
Candida albicans [12] = test: Antifungal activity against fluconazole-sensitive Candida albicans SC5314 assessed as change in sterol composition at 8 ug/ml after 24 hrs by GC-MS analysis (reference value: 8.5%); assay type: functional
Summary of the method: (§2)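 C. albicans SC5314 exposed to 8 μg/mL for 24 h, sterols analysed by GC-MS with cholesterol internal standard; each sterol expressed as % of total sterol fraction versus no-drug control; average of three independent experiments.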

Candida albicans [13] = test: Fungicidal activity against fluconazole-sensitive Candida albicans SC5314 assessed as reduction in fungi density after 24 hrs; assay type: functional, organism-based; summary of the method: as §1
Candida albicans [14] = test: Antifungal activity against fluconazole-sensitive Candida albicans SC5314 assessed as change in lanosterol composition at 8 ug/ml after 24 hrs by GC-MS analysis (reference value: 1.5%); assay type: functional; summary of the method: as §2
Cytochrome P450 3A4 = Cytochrome P450 3A4 (Homo sapiens, UniProt P08684); test: Inhibition of CYP3A4 in human liver microsomes assessed as testosterone conversion to 6-hydroxy testosterone preincubated for 10 mins followed by NADPH addition measured after 15 mins by LC-MS/MS analysis; assay type: ADME
Sequence of Cytochrome P450 3A4 (P08684 whole entry): as the sequence (P08684 whole entry) above

Candida albicans [15] = test: Antifungal activity against fluconazole-resistant Candida albicans 07109 after 24 hrs by serial dilution method; assay type: functional; conditions: Candida albicans, 07109, 24 h
Candida albicans [16] = test: Antifungal activity against fluconazole-sensitive Candida albicans SC5314 assessed as change in obtusifoliol composition at 8 ug/ml after 24 hrs by GC-MS analysis relative to control; assay type: functional; summary of the method: as §2
Candida albicans [17] = test: Antifungal activity against fluconazole-resistant Candida albicans 07109 after 24 hrs by serial dilution method in presence of fluconazole; assay type: functional
Summary of the method: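 Tested in combination with fluconazole against each fluconazole-resistant C. albicans strain. Interaction was scored by fractional inhibitory concentration index (FICI): synergy at FICI ≤ 0.5, indifference at 0.5 < FICI ≤ 4, antagonism at FICI > 4.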

CYP2C19 = CYP2C19 (Homo sapiens, UniProt P33261); test: Inhibition of CYP2C19 in human liver microsomes assessed as S-mephenytoin conversion to 4'-hydroxy mephenytoin at 0.25 uM preincubated for 10 mins followed by NADPH addition measured after 15 mins by LC-MS/MS analysis relative to control; assay type: ADME; conditions: probe S-mephenytoin
Sequence of CYP2C19 (P33261 whole entry): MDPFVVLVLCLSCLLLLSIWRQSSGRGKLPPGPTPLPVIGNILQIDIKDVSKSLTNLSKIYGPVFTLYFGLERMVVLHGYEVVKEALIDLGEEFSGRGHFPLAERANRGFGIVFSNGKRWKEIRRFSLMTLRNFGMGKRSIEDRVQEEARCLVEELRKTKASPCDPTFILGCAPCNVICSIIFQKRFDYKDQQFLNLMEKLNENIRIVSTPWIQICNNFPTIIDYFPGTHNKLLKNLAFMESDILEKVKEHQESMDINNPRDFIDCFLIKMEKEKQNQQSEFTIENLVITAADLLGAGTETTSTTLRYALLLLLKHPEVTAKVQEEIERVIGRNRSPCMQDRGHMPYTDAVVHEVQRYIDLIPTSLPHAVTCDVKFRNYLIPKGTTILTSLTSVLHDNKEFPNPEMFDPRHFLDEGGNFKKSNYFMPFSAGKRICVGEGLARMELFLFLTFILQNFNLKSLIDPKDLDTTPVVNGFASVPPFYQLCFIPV

In the case of `Fc1ccc2c(c1)c1c(n2CCCOc2ccc(Cl)cc2)CCNC1`, the inhibition (Candida albicans [1]) is reported as “Dose-dependent effect”, the IC50 (WI-38) is reported as > 40 µg/mL and the MIC80 (Nannizzia gypsea) is reported as 1 µg/mL (≈ 2.79 µM). The inhibition at 32 µg/mL (Candida albicans [2]) was > 75%, the inhibition at 0.25 h, 25 µM (CYP3A4 [3]) was 50% and the inhibition at 0.25 h, 25 µM (CYP3A4 [4]) was -35%. For the same compound, the “growth inhibition (GI)” value (Candida albicans [5]) was “Active”, the inhibition at 0.25 h, 0.25 µM (CYP2C9 [6]) was -2% and the inhibition at 0.25 h, 2.5 µM (CYP2C9 [7]) was 8%. The MIC80 (Candida tropicalis) was 4 µg/mL (≈ 11.1 µM), the MIC80 (Candida albicans [8]) was 4 µg/mL (≈ 11.1 µM) and the Activity (Candida albicans [9]) was “inactive”. The MIC80 (Candida albicans [10]) was 4 µg/mL (≈ 11.1 µM), the “growth inhibition (GI)” value (Candida albicans [11]) was “Active” and the MIC80 (Pichia kudriavzevii) was 4 µg/mL (≈ 11.1 µM). For the same compound, the Activity (Candida albicans [12]) was 31.5%, the Activity (Candida albicans [13]) was “Active” and the Activity (Candida albicans [14]) was 12.2%. The IC50 (Cytochrome P450 3A4) was 25 µM, the MIC80 (Candida albicans [15]) was 4 µg/mL (≈ 11.1 µM) and the Activity (Candida albicans [16]) was 3.7%. The “fractional inhibitory concentration index (FICI)” value (Candida albicans [17]) was 0.252 and the inhibition at 0.25 h, 0.25 µM (CYP2C19) was 4%.
